Article PMC9826235 (Chembiochem, 2022)

System: monoclonal anti-HpTGEKP antibody
Format: binding, mouse
Conditions: gas phase complex dissociation; for TambΔSmg# / ΔGm0g# / ΔHm0g#: neutral and resting complex, Tamb 298 K, two measurement series except 02; for ΔHm0g# (approximate values in running text): text rounding of Table 3
How it was run: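 Test phospho-hexapeptides and monoclonal antibody, each in 200 mM ammonium acetate, were mixed at a 3:1 peptide:antibody molar ratio. The mixtures were nano-electrosprayed, and multiply charged immune complex ions underwent gas phase dissociation; an unphosphorylated hexapeptide served as control. Data were duplicate series (mean, SD), fitted with a Boltzmann sigmoid. Enthalpies came from Arrhenius and Gibbs-Helmholtz plots taken at 1/Tamb.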

Q: Which results are given for HpSGERP [compound 06]?
A: TambΔSmg#: -66.38 kJ/mol; ΔGm0g#: +64.65 kJ/mol; ΔHm0g#: -1.75 kJ/mol

Q: What does the source list for HpTEEKP [compound 09]?
A: TambΔSmg#: -66.65 kJ/mol; ΔGm0g#: +64.64 kJ/mol; ΔHm0g#: -2.03 kJ/mol; ΔHm0g# (approximate values in running text): approx. −2.0 kJ/mol

Q: HpTGEKL [compound 07] was tested. Which “TambΔSmg#” value did it give?
A: The value was -66.20 kJ/mol.

Q: What about the “ΔGm0g#” value of the same substance?
A: The value was “+64.69 kJ/mol”.

Q: And the “ΔHm0g#” value?
A: The value was -1.52 kJ/mol.

Q: Which “TambΔSmg#” value does the source give for HpTGEKP [compound 01] here?
A: The value was -66.11 kJ/mol.

Q: What about the “ΔGm0g#” value of the same substance?
A: The value was “+64.75 kJ/mol”.

Q: What about the “ΔHm0g#” value of the same substance?
A: Its value is -1.38 kJ/mol.

Q: Which results are given for HpTGERP [compound 02]?
A: TambΔSmg#: -65.86 kJ/mol; ΔGm0g#: +64.79 kJ/mol; ΔHm0g#: -1.09 kJ/mol

Q: HpTGKKP [compound 05] was tested. Which “TambΔSmg#” value did it give?
A: The value was -63.01 kJ/mol.

Q: What about the “ΔGm0g#” value of the same substance?
A: Its value is “+64.84 kJ/mol”.

Q: What about the “ΔHm0g#” value of the same substance?
A: The value was “+1.81 kJ/mol”.

Q: What about the “ΔHm0g# (approximate values in running text)” value of the same substance?
A: Its value is “approx. +0.3 kJ/mol”.

Q: HpTREKP [compound 10] was tested. Which “TambΔSmg#” value did it give?
A: Its value is -64.54 kJ/mol.

Q: What about the “ΔGm0g#” value of the same substance?
A: Its value is “+64.83 kJ/mol”.

Q: What about the “ΔHm0g#” value of the same substance?
A: The value was “+0.28 kJ/mol”.

Q: What about the “ΔHm0g# (approximate values in running text)” value of the same substance?
A: The value was “~+1.8 kJ/mol”.
